Assay results as given in publication PMC6104147 (Journal of Pharmaceutical Analysis, 2018).

Legend:
Stock solution stability = assay type: physicochemical; conditions: stock solution in methanol; for Long-term stability of stock solution, time with no significant change: 5 °C
Procedure, shortened: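 Methanol stock solutions of the analyte (500 µg/mL) and its deuterated internal standard (100 µg/mL) were tested for short-term and long-term stability. Working solutions were made by dilution in methanol. Stock and working solutions were stored at 2–8 °C.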

PDE-5 = conditions: cited from earlier work
Whole blood stability = assay type: in vitro ADME, human; conditions: 25 °C
[1] = cited from earlier work
[2] = assay type: in vivo, human
Procedure, shortened: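 Single oral 20 mg tablet dose, test vs reference formulation, given fasting to 24 healthy Indian subjects. The test compound was measured in plasma by LC-MS/MS with a deuterated internal standard. 200 µL plasma was extracted on Strata-X-C SPE and run on a Synergi Hydro-RP C18 column. Mobile phase was methanol:10 mM ammonium formate pH 4.0 (90:10) at 0.9 mL/min, with positive ESI MRM. Calibration range was 0.50–500 ng/mL, and non-compartmental PK was calculated.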

[3] = Stability of tadalafil in human plasma under storage and process conditions; assay type: in vitro ADME
[4] = 20 mg oral, fasting, 24 subjects

In the case of `[2H]C([2H])([2H])N1CC(=O)N2[C@H](c3ccc4c(c3)OCO4)c3[nH]c4ccccc4c3C[C@@H]2C1=O` [TAD-d3, tadalafil-d3], the “Long-term stability of stock solution, time with no significant change” value (Stock solution stability) is reported as “up to 10 days” and the “Short-term stability of stock solution, time remained stable” value (Stock solution stability; room temperature) is reported as “up to 7 h”.
For `CCCc1nn(C)c2c(=O)[nH]c(-c3cc(S(=O)(=O)N4CCN(C)CC4)ccc3OCC)nc12` [sildenafil], the “Selectivity for PDE-5 over other PDE isozymes” value (PDE-5) is listed as 41 times.
For `CN1CC(=O)N2[C@H](c3ccc4c(c3)OCO4)c3[nH]c4ccccc4c3C[C@@H]2C1=O` [tadalafil], the “Whole blood stability, time with no evidence of degradation” value (Whole blood stability) is given as “up to 2 h”, the Bioavailability [1] is given as “approximately 80%” and the “Fraction of the metabolized drug excreted in the urine” value [1] is given as “one third”. For the same molecule, the “Long-term stability of stock solution, time with no significant change” value (Stock solution stability) was “up to 10 days”, the “Selectivity for PDE-5 over PDE-1–4 and PDE-7–10” value (PDE-5) was 1000 times and the “Intra subject variation of AUC 0-inf” value [2, 4] was 11.56 % CV. For the same molecule, the “Intra subject variation of AUC 0–168 h” value [2, 4] was 10.09 % CV, the “Intra subject variation of Cmax” value [2, 4] was 9.53 % CV and the Cmax ([2]; male, human, plasma, po, 20 mg) was 396 ng/mL. For the same molecule, the Tmax ([2]; male, human, plasma, po, 20 mg) was about 2.37 h, the half-life ([2]; male, human, plasma, po, 20 mg) was 18.6 ± 2.47 h and the “Ratios of mean log-transformed Cmax, AUC0–168 h and AUC0-inf and their 90% confidence intervals” value ([2]; test vs reference, overall range, acceptance criterion 80%–125%) was 99.2% to 110.9. The “Time found stable in plasma at room temperature” value ([3]; controlled blank plasma) was “up to 12 h” and the “Time stable in extracted plasma samples, room temperature” value ([3]; extracted plasma samples) was 12 h.
